Screening results (PubChem BioAssay)
HIV Env fusion – inhibitors of HIV-1 Env-driven cell-cell fusion, primary screen, HeLa-JRFL effector, CEM21 target cells, luciferase; inhibition, % at 12.3 µM; 360,000 compounds, 1.1% hits;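 active = mean replicate inhibition score of at least 50 and every replicate individually at or above 50; inconclusive = only one of the two criteria met; inactive = mean below 50 and not all replicates reaching 50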;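 also: 0% = plate neutral controls and 100% = maraviroc near 300 nM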
PAX8 reporter – inhibitors of PAX8-driven TPO luciferase reporter, primary screen, RMG-I cells, single concentration; SteadyGlo, 24 h; AID 652154, 2013; 360,000 compounds, 1.2% hits; inhibition, % at 12.6 µM;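 active = mean replicate inhibition at least 60% with every replicate also reaching 60%; inconclusive = only one of the two criteria is met; inactive = mean below 60% and not all replicates reaching 60%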;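 also: luciferase light reporting Pax8 driven TPO promoter activity; plate controls were median of neutral control wells for no effect and mitoxantrone controls for full effect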
FN deposition inh – inhibitors of fibronectin matrix deposition, primary screen, AH1F cells, Alexa488-fibronectin fluorescence, plate reader. AH1F fibroblasts, overnight. inhibition, % at 12.6 µM. 350,000 compounds, 0.086% hits;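 active = mean inhibition across replicates of 30% or more, regardless of how many single replicates reach that level; inconclusive = mean under 30% yet at least half of replicates reach 30%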;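 also: positive control wells lacked labelled fibronectin entirely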
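Measured by – fluorescence 485/525 nm · System – AH1F fibroblast monolayer, labelled fibronectin deposition · Amount – 10000 cells per well · Buffer or medium – serum-reduced DMEM (2% serum) · Doses – single dose, pinned · Also added – fluorescent fibronectin at 24 nM final · Schedule – 1 h cell attachment, overnight exposure to compound and label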
PGC1a acetyl inh – inhibitors of PGC1a acetylation signal, primary screen, cell-based, U2OS, AlphaScreen, inhibitor mode | AlphaScreen anti-acetyl-lysine; with virally co-expressed GCN5 acetyltransferase | 350,000 compounds, 0.17% hits | inhibition, % at 15.6 µM | AID 651687, 2012;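 active = every replicate shows inhibition of at least 40%; inconclusive = mean inhibition at least 40% but some replicate below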;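 also: 0% = neutral control wells and 100% = positive control wells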
EWS-Fli inh – EWS/Fli-driven NR0B1 reporter inhibitors, primary screen, A673 cells, NR0B1 luciferase, luminescence, MLPCN library | viability-normalised | inhibition, % at 12.6 µM | 350,000 compounds, 0.67% hits | AID 651661, 2012;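 active = mean inhibition of at least 50% after viability correction, with every replicate also passing that limit; inconclusive = mean reaches 50% but only one of two replicates passes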;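 also: firefly luciferase signal divided by Alamar Blue viability fluorescence both relative to DMSO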
F508del corr – F508del CFTR correction, initial screen, CFBE line, single point | CFBE cells, YFP halide quenching; stimulated with forskolin plus potentiator P3; % fluorescence drop versus neutral controls | activity (quench increase), % at 7.58 µM | 350,000 compounds, 0.36% hits | AID 720511, 2013;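 active = mean added fluorescence quench of at least 8% versus neutral control, with both replicates also reaching 8%; inconclusive = only one of the mean or replicate conditions met; inactive = mean below 8% and not both replicates reaching 8%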;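 also: cells transiently co-express mutant CFTR-F508del with the halide-sensitive YFP; corrector assay measuring rescue of mutant channel to the surface after 24 h compound exposure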
* marks the source's active call; other numbers are inactive results; i = inactive; u = inconclusive; x = no result given; [ ] = dose if it differs, or a comment. Compounds with a hit are over-represented: about 2.3% of the library has one in this group of screens.

SMILES	HIV Env fusion	PAX8 reporter	FN deposition inh	PGC1a acetyl inh	EWS-Fli inh	F508del corr
O=C(C#Cc1ccccc1)c1ccco1	3	124*	-10	x	64*	-6
O=C(C[C@@H]1C=C[C@H](NC(=O)Cc2ccccn2)[C@H](CO)O1)NCCc1ccccc1	x	x	x	x	-8	1
COC(=O)c1ccc(CC2(C)C(=O)Nc3ccc(-c4cccc(C(F)(F)F)c4)cc32)o1 (stereo unspecified)	65*	18	12	x	5	1
C[C@@H]1CN([C@@H](C)CO)C(=O)c2cc(NC(=O)Nc3ccc(C(F)(F)F)cc3)ccc2O[C@@H](C)CCCCO[C@@H]1CN(C)Cc1ccncc1	12[16.7 µM]	83*	x	4	3	4
C[C@H](NC(=O)C[C@@H]1CC[C@@H](NC(=O)C2CCOCC2)[C@H](CO)O1)c1ccccc1	12[16.7 µM]	-4	-3	-1	-2	3
O=C(c1ccc(F)cc1)N1C[C@@H]2N[C@H](C1)C2c1ccc(-c2ccccc2F)cc1 (stereo partly specified)	x	9	3	-15	3	-5
C[C@@H]1CN([C@@H](C)CO)C(=O)c2cc(NC(=O)Nc3ccccc3)ccc2O[C@@H](C)CCCCO[C@H]1CN(C)C(=O)CCC(F)(F)F	22[16.7 µM]	-22	1	-2	0	-2
CCOC(=O)N1CCN(C(=O)C2CCC(=O)N(CCCN3CCCC3=O)C2)CC1 (stereo unspecified)	-35	-29	x	7	x	8.5*
CCC(C)(C)NC(=O)C(c1ccc(C)cc1)N(CC1CCCO1)C(=O)CNC(=O)c1cccs1 (stereo unspecified)	23	x	2	11	x	x
O=C(O)c1ccc(NC2=C/C(=N/S(=O)(=O)c3cccs3)c3ccccc3C2=O)cc1	18	36	-4	9	0	1
O=C(Nc1ccccc1)c1ccccc1NC(=O)C1CCCCC1	x	x	x	-18	x	x
Cc1ccc(/C=C/c2onc(C)c2S(=O)(=O)N2CCC(C(=O)N3CCN(C)CC3)CC2)cc1	-14	-2	2	x	x	1
C[C@@H]1CN([C@@H](C)CO)C(=O)c2cc(NC(=O)Nc3cccc4ccccc34)ccc2O[C@@H](C)CCCCO[C@@H]1CN(C)Cc1ccc2c(c1)OCO2	0[16.7 µM]	35	x	-4	11	8.8*
CN1CCN(CC(=O)Nc2nc3c(s2)CCCC3)CC1	-4	13	-17	0	6	-2
O=C(NCc1ccccc1)C(=O)Nc1cccc(C(=O)O)c1	38	59	-3	-6	57*	-2
O=C1c2ccccc2C(=O)c2c1cccc2N1CCCC1	-17	-7	4	5	-30	8.0*
C[C@H](CO)N1C[C@H](C)[C@H](CN(C)S(=O)(=O)c2ccc(F)cc2)Oc2ccc(NC(=O)Nc3ccccc3)cc2CC1=O	55*[16.7 µM]	-31	x	-1	-7	3
COc1ccc(NC(=O)Nc2ccc3c(c2)CC(=O)N([C@@H](C)CO)C[C@H](C)[C@H](CN(C)S(=O)(=O)c2cccs2)O3)cc1	75*[16.7 µM]	20	-6	5	-11	2
C[C@@H]1CCCCO[C@H](CN(C)Cc2ccc(Cl)c(Cl)c2)[C@@H](C)CN([C@@H](C)CO)C(=O)c2cc(NC(=O)Nc3ccc(C(F)(F)F)cc3)ccc2O1	24[16.7 µM]	95*	x	-12	0	3
CCCNC(=O)N(C)C[C@H]1Oc2cc(-c3cccnc3)ccc2S(=O)(=O)N([C@@H](C)CO)C[C@H]1C	-6[16.7 µM]	x	x	-4	-13	2
COc1ccc2c(c1)C(C)=CC(C)(C)N2S(=O)(=O)c1ccc(C)cc1	-67	79*	13	-24	u	-5
C[C@H]1CC=CC[C@H](c2ccc3c(c2)OCO3)NC(=O)[C@@H](Cc2ccccc2)N(C)C(=O)c2ccccc2O1 (mixture of isomers)	x	x	-11	x	x	x
CC(=O)Nc1cccc(NC(=O)/C=C/c2ccc(S(=O)(=O)N3CCOCC3)cc2)c1	12	18	-1	1	0	3
CCCN1C[C@@H](C)[C@H](OC)CN(C)C(=O)c2cc(NC(=O)c3cccc(F)c3)ccc2OC[C@H]1C	x	x	10	9	-4	0
C[C@H]1CCCCO[C@@H](CN(C)Cc2ccc(Cl)c(Cl)c2)[C@@H](C)CN([C@@H](C)CO)C(=O)c2cc(NC(=O)Nc3ccc(C(F)(F)F)cc3)ccc2O1	51[16.7 µM]	83*	x	0	-1	3
SMILES	HIV Env fusion	PAX8 reporter	FN deposition inh	PGC1a acetyl inh	EWS-Fli inh	F508del corr
CN(C)CCNc1ccc2nnn3c4ccc(O)cc4c(=O)c1c23	2	-1	3	x	-5	4
C[C@@H]1CN([C@@H](C)CO)C(=O)Cc2cc(NC(=O)c3ccncc3)ccc2O[C@H]1CN(C)Cc1ccc(Oc2ccccc2)cc1	x	34	x	-2	35	4
CN1C[C@@H]2[C@@H]3C(=O)N(Cc4ccccc4)C(=O)[C@@H]3[C@](Cc3ccccc3)(C1=O)N2C(=O)c1ccccc1	13	5	-10	x	-5	-1
CC(C)(C)[C@@H]1C=C(C(=O)Nc2ccccc2)O[C@H](OCc2ccc(CO)cc2)C1	97*	-20	0	9	-2	0
O=C(N/N=C/c1ccc[nH]1)c1ccc(COc2cccc3cccnc23)cc1	71*	79*	0	-6	23	-1
O=c1c(Br)ccc(Br)cc1Br	25	118*	36*	x	37	-3
Oc1cccc2ccc(Nc3ccccn3)nc12	60*	x	10	x	x	x
C[C@@H]1CN([C@H](C)CO)C(=O)c2cc(NC(=O)Cc3ccccc3)ccc2O[C@@H](C)CCCCO[C@H]1CN(C)Cc1ccc(C(F)(F)F)cc1	73*[16.7 µM]	80*	x	11	32	5
CC(=O)Nc1ccc(S(=O)(=O)NCC(=O)OCC(=O)NCc2ccc3c(c2)OCO3)cc1	22	12	-6	x	-4	3
Cc1cccc(S(=O)(=O)N(C)C[C@H]2OCc3ccccc3-c3ccccc3C(=O)N([C@@H](C)CO)C[C@H]2C)c1	x	x	11	x	x	x
O=Nc1ccc(O)c2ncccc12	i	0	3	-245	72*	16*
COc1cccc(CNC(=O)C[C@H]2C=C[C@@H](NC(=O)C3CCC3)[C@@H](CO)O2)c1	29[16.7 µM]	9	x	23	-4	1
CS(=O)(=O)N(CC(O)CON=C1c2ccccc2-c2ccccc21)c1ccc(F)cc1 (stereo unspecified)	x	x	x	12	x	x
CC1C(=O)N(Cc2ccc([N+](=O)[O-])cc2)c2ccccc2N1C(=O)c1c(F)cccc1F (stereo unspecified)	78*	15	-1	-7	10	0
O=C(CCN1CCCCC1)NCC[C@H]1CC[C@@H](NC(=O)C2CCCC2)[C@@H](CO)O1	-6[16.7 µM]	-7	x	5	-5	0
